UPR CHOP act – activators of apoptotic arm of unfolded protein response (CHOP); CHO-CHOP luciferase reporter, UPR activation, luminescence; percent of tunicamycin response over DMSO baseline; activation, % at 10 µM; 330,000 compounds, 0.34% hits; AID 449763;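 active means at 10 µM dose, activation of 40% or more, normalized to positive control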;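 further: 100% = tunicamycin at 10 µg/mL and 0% = DMSO alone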
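Test system: CHO CHOP reporter cells. Input: 500 CHO-CHOP cells per well. Medium: F12 with 10% FBS. Technique: luciferase luminescence. Measure: percent activation relative to tunicamycin control. Dosing: 10 µM compound, 0.5% DMSO. Timing: 16-18 h cell attachment, then 6 h compound exposure, 37 °C.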
MC4R ag barr – activates human MC4R beta-arrestin recruitment. 360,000 compounds, 0.98% hits. AID 540308. P32245. activation, % at 8.9 µM. U2OS MC4R beta-arrestin complementation, luminescence; percent of melanotan II response, DMSO zero;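 active means activation above a per-plate cutoff, the mean activation of sample wells on that plate plus 3 SD, cut at about 8% in these data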
Target sequence (P32245 whole entry, looked up): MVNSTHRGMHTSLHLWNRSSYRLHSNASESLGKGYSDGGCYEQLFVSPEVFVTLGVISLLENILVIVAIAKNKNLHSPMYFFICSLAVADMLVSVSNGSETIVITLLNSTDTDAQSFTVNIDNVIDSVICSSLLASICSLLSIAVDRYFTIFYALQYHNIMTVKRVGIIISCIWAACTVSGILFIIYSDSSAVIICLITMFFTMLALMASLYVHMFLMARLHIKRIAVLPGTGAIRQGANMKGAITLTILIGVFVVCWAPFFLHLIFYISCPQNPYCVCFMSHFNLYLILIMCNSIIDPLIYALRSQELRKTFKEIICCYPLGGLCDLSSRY
Bfl-1 A1 inh – inhibitors of the anti-apoptotic protein A1, read as caspase activation; 330,000 compounds, 0.066% hits; AID 2462; caspase activation, % (no concentration beside the values); MEF A1-2A-BIM cells, Caspase-Glo 3/7 luminescence, 3 h; percent of clofoctol response, vehicle zero;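 active means over half of replicate activation scores above 10%, or exactly half above 10 with the replicate mean above 10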
MC4R antagonist – antagonists of human melanocortin 4 receptor (MC4R) | P32245 | MC4R-expressing cells, MTII-stimulated cAMP, LANCE TR-FRET | inhibition, % at 6.5 µM | 360,000 compounds, 0.48% hits;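 active means inhibition above its plate's cutoff, the mean of tested wells on that plate plus 3 SD, cut at about 29% in these data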;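 further: 0% = Melanotan II alone and 100% = Melanotan II plus saturating MCL0020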
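Assay system: U2OS cells stably expressing human melanocortin 4 receptor (MC4R) / Dosing: 6.5 µM / Timing: compound 30 min, challenge 1 h, detection 1 h / Measured by: Eu-cAMP/anti-cAMP TR-FRET, emission 671 nm / Replicates: singlicate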
UPR XBP1 act – activators of adaptive arm of unfolded protein response (XBP1) | 330,000 compounds, 0.33% hits | CHO-XBP1 luciferase reporter, IRE1-XBP1 UPR activation, luminescence; percent of tunicamycin response, DMSO as zero | AID 463104 | activation, % at 20 µM;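 active means versus positive control, 20 µM dose yields 30% or more activation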;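 further: 100% = tunicamycin at 10 µg/mL and 0% = DMSO only wells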
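Assay system: CHO-XBP1 luciferase reporter cells; Schedule: 6 h treatment, 37 °C; Detection: glow luminescence from Steady-Glo reagent; Benchmarks: high control tunicamycin 10 µg/mL final, low control DMSO vehicle only.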
* = called active by the depositor; ? = inconclusive; · = no result shown. Only some compounds are listed: those with a hit (about 2% of all), similar ones and a draw of the others.

SMILES	UPR CHOP act	MC4R ag barr	Bfl-1 A1 inh	MC4R antagonist	UPR XBP1 act
CC1C(=O)CC(c2ccccc2)N(C)C1c1ccccc1 (centres undefined)	0	9.1*	0	5	1
Cc1ccc(S(=O)(=O)N2CCC(=O)N(CCOCc3cccc(F)c3)CC2)cc1	-1	8.4*	1	1	0
NC(=S)Nc1cccc(-c2n[nH]c(=S)o2)c1	1	-1	0	20	-2
O=C(c1ccccc1)c1c2c(cc3sc4ccccc4[n+]13)-c1cccc3cccc-2c13	·	26*	0	-25	·
O=c1cc(CN2CCN(Cc3ccccc3)CC2)c2ccc(O)c(O)c2o1	4	2	1	14	63*
O=S(=O)(Nc1nc2ccccc2nc1Nc1cccc(S(=O)(=O)N2CCCCC2)c1)c1ccccc1	5	8.5*	-1	13	-1
O=C(OCn1ncc(Cl)c(Cl)c1=O)c1ccc(C(F)(F)F)cc1	36	1	·	33*	-6
CC(=O)OC[C@@H]1CN(Cc2ccccc2)C[C@H](n2cnc3c(N4CCN(c5ccccc5)CC4)ncnc32)O1	·	0	·	7	·
CC1(C)CC(=O)C=C(c2ccc(-c3ccc(OC(F)(F)F)cc3)cc2)C1=O	·	-1	·	19	·
O=C(CCl)N=c1sccn1Cc1ccccc1Cl	24	24*	4	8	1
CC1CCC(C(C)C)C(OCC(O)CNC(C)c2ccccc2)C1 (centres undefined)	-1	8.3*	0	9	4
COc1ccc2sc(N(CCCN(C)C)C(=O)c3ccc(S(=O)(=O)N4CCc5ccccc5C4)cc3)nc2c1	29	32*	28*	2	-6
O=C(COc1ccc(/C=C\[N+](=O)[O-])cc1)N1CCOCC1	3	-4	0	6	2
O=C(Nc1ccc2c3c(cccc13)CC2)c1ccccc1	·	0	·	4	·
O=C(NCc1cccc(Cl)c1)c1ccc(-n2cncn2)c2ccoc12	·	0	·	8	·
COC(=O)C(=N/Nc1ccccc1C(=O)OC)/C(C)=N/O	-1	8.8*	0	-1	1
CC(=O)Nc1ccc(NC(=O)C(=O)NCC(c2ccco2)N2CCc3ccccc32)cc1 (centres undefined)	0	2	32*	1	2
O=C(CCc1ccccc1)N=C1SC2CS(=O)(=O)CC2N1Cc1ccccc1 (centres undefined)	2	8.9*	0	9	2
CCOC(=O)C1(C)CCN1C(=O)c1cccc(C(F)(F)F)c1 (centres undefined)	·	1	·	11	·
Cc1ccc(SCc2ccc(C(=O)Nc3cccc([N+](=O)[O-])c3)cc2)cc1	1	27*	-1	3	-1
CCc1ccc(NC(=S)NC(=O)c2c(-c3ccccc3Cl)noc2C)cc1	-1	-1	0	24	-2
C=CCc1ccc(OCC(O)COc2ccc(CC=C)cc2OC)c(OC)c1	0	8.7*	?	12	-3
C=CCOc1ccc(/C=C/C(=O)OCC(=O)NCCc2ccccc2)cc1	0	0	0	1	-2
Cc1ccccc1-c1cnc(C(O)c2c(C)ccc3ccccc23)[nH]1 (centres undefined)	·	-2	·	-1	·
COc1ccc(C=NNc2nc3ccccc3s2)cc1	·	9.1*	·	-8	·
SMILES	UPR CHOP act	MC4R ag barr	Bfl-1 A1 inh	MC4R antagonist	UPR XBP1 act
Cc1cc(NC(=O)/C(C#N)=C/c2ccco2)n(-c2ccccc2)n1	-2	-3	0	-3	1
O=C(/C=C/c1ccccc1)OCC(=O)c1c[nH]c2ccccc12	-2	9.3*	1	3	-1
CCOC(=O)C1=C(Cc2ccc(F)cc2)C(=O)c2ccccc2C1=O	125*	4	0	10	-2
Cc1ccccc1-c1cc2nc(NCc3ccc4occc4c3)n(C)c(=O)c2s1	·	-1	·	5	·
CC1(C(=O)NCc2cccs2)Cc2c(-c3ccc4c(c3)OCO4)ccnc2O1 (centres undefined)	·	2	·	-12	·
Cc1ccc(NC(=O)CSc2nc3c([nH]c4ccccc43)c(=O)n2C)cc1	20	16*	0	-9	6
CC(C)c1ccc(-n2cccc2/C=C2/C(=N)N3C=CSC3=NC2=O)cc1	7	0	0	9	6
CCc1nc2ccc(C(=O)Nc3cccc(NS(C)(=O)=O)c3)cn2c1N(C)CCN1CCOCC1	·	0	·	15	·
C=CCNc1ncnc2c1ncn2[C@H]1CN(Cc2cccc3ccccc23)C[C@@H](CO)O1	·	0	·	12	·
CCN1CCN(c2ccc(NC(=O)c3ccc(Br)o3)cc2)CC1	4	-3	·	-6	2
O=C(CCN1C(=O)/C(=C/c2ccccc2)SC1=S)NNC(=O)c1cccnc1	3	8.8*	0	-3	5
COC(=O)[C@@H](NCc1ccc(B(O)O)cc1)C(C)C	·	-1	·	-6	·
COC(=O)c1ccc2c(=O)[nH]c(CSc3nc(C)cs3)nc2c1	4	1	-7	15	3
COc1ccc(CN2C(=O)C(CC(=O)NCC3CCCCC3)CC(C(=O)N(C(C)C)C(C)C)=C2C)cc1 (centres undefined)	·	4	·	4	·
COc1ccc2c(c1)oc(=O)c1ccccc12	4	1	0	-3	3
COc1ccc(CCNC(=O)Nc2nc(CN)cs2)cc1OC	·	-1	·	-2	·
O=C(CCl)N(CCCNC(=O)C(F)(F)F)c1ccc([N+](=O)[O-])cc1	30	13*	1	8	3
CN1CCN(c2ccc(NC(=O)c3ccc(-c4ccc(Br)cc4)o3)cc2)CC1	5	11*	0	0	0
CCNC(=O)C1CCCN(C(=O)Cc2cccs2)CC1 (centres undefined)	·	2	·	2	·
